Laboratory results taken from ChEMBL document CHEMBL3046149, “Synthesis, fungicidal activity, and sterol 14α-demethylase binding interaction of 2-azolyl-3,4-dihydroquinazolines on Penicillium digitatum” (J Agric Food Chem, 2013).
Values after ≈ are worked out from the molar mass of the structure shown.

Assays:
[1] = test system: Penicillium digitatum; assay: Fungicidal activity against Penicillium digitatum assessed as inhibition of mycelium at 50 ug/ml measured after 48 hr; format: functional
Procedure, shortened: (§1)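 Poisoned-agar test on P. digitatum. Compounds in DMSO were mixed into molten agar at about 45–50 °C, at 1–50 μg/mL. Blank medium was the control. 5 mm plugs taken from the margins of actively growing mycelial colonies were placed at plate centres. Plates were run in triplicate at 26 °C in darkness. Colony diameter was read at 48 h; inhibition % = (control − treated diameter)/control diameter.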

[2] = test system: Penicillium digitatum; assay: Fungicidal activity against Penicillium digitatum assessed as inhibition of mycelium measured after 48 hr; format: functional, organism-based; procedure, shortened: as §1
[3] = test system: Penicillium digitatum; assay: Fungicidal activity against Penicillium digitatum assessed as inhibition of mycelium at 5 ug/ml measured after 48 hr; format: functional; procedure, shortened: as §1
[4] = test system: Penicillium digitatum; assay: Fungicidal activity against Penicillium digitatum assessed as inhibition of mycelium at 1 ug/ml measured after 48 hr; format: functional; procedure, shortened: as §1
[5] = test system: Penicillium digitatum; assay: Fungicidal activity against Penicillium digitatum assessed as inhibition of mycelium at 10 ug/ml measured after 48 hr; format: functional; procedure, shortened: as §1
[6] = test system: Penicillium digitatum; assay: Fungicidal activity against Penicillium digitatum assessed as inhibition of mycelium at 25 ug/ml measured after 48 hr; format: functional; procedure, shortened: as §1
[7] = biological target: Penicillium digitatum; assay: Antifungal activity against Penicillium digitatum assessed as growth inhibition
[8] = biological target: T1, P450 sterol 14-alpha-demethylase (Penicillium digitatum, UniProt E3SW77); assay: Binding affinity to Penicillium digitatum CYP51
T1 sequence (E3SW77 whole entry): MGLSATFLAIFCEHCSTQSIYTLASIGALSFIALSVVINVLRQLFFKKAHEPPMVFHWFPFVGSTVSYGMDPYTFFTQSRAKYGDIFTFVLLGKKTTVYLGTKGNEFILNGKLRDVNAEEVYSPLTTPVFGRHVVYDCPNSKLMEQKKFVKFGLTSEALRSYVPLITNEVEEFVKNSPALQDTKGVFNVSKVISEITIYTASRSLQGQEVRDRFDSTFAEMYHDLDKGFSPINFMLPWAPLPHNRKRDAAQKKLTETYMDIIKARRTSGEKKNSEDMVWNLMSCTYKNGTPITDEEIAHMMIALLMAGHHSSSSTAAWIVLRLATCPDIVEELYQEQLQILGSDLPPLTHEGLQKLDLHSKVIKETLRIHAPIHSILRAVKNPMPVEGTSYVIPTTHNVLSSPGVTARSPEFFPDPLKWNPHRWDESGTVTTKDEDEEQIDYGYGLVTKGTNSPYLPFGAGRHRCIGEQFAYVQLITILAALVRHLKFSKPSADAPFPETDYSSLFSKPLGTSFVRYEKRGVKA
Procedure, shortened: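 Recombinant His-tagged P. digitatum CYP51 from E. coli BL21(DE3), Ni-NTA purified, in 100 mM PBS pH 7.2. Difference spectra at 350−500 nm were recorded 1 min after adding compound at room temperature, with DMSO below 0.5%. Kd came from a Hanes−Woolf plot of [I] versus [I]/ΔA, using Amax from the saturated absorbance shift.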

Structure (SMILES) | inhibition at 50 µg/mL [1] [%] | IC50 [2] [µg/mL] | inhibition at 5 µg/mL [3] [%] | inhibition at 1 µg/mL [4] [%] | inhibition at 10 µg/mL [5] [%] | inhibition at 25 µg/mL [6] [%] | IC50 [7] [µM] | Kd [8] [µM]
CC(=O)CC1c2ccccc2N=C(n2cncn2)N1c1ccc(Cl)cc1 (configuration not stated) | 10 | > 50 | – | – | – | – | – | –
CC(=O)CC1c2ccccc2N=C(n2ccnc2)N1C(C)C (configuration not stated) | 28 | 126 (≈ 425 µM) | 4 | 0 | 15 | – | – | –
CC(=O)CC1c2ccccc2N=C(n2cncn2)N1c1ccccc1 (configuration not stated) | 24 | 129 (≈ 389 µM) | 0 | 0 | 11 | – | – | –
CC(=O)CC1c2ccccc2N=C(n2ccnc2)N1c1ccc(F)cc1 (configuration not stated) | 100 | 4.14 (≈ 11.9 µM) | 52 | 9 | 86 | 100 | 11.9 | 0.976
CC(=O)CC1c2cc(Cl)ccc2N=C(n2cncn2)N1C(C)C (configuration not stated) | 17 | > 50 | – | – | – | – | – | –
CC(=O)CC1c2ccccc2N=C(n2cncn2)N1c1cccc(C)c1 (configuration not stated) | 44 | 60.1 (≈ 174 µM) | 12 | 0 | 19 | – | – | –
CCCCN1C(n2ccnc2)=Nc2ccccc2C1CC(C)=O (configuration not stated) | 100 | 15.6 (≈ 50.2 µM) | 14 | 5 | 29 | 57 | 50.2 | 13.3
CC(=O)CC1c2ccccc2N=C(n2cncn2)N1C(C)C (configuration not stated) | 10 | > 50 | – | – | – | – | – | –
CC(=O)CC1c2cc(Cl)ccc2N=C(n2ccnc2)N1c1ccc(F)cc1 (configuration not stated) | 100 | 7.12 (≈ 18.6 µM) | 21 | 9 | 64 | 100 | 18.6 | 2.4
CC(=O)CC1c2ccccc2N=C(n2ccnc2)N1c1ccccc1 (configuration not stated) | 100 | 5.06 (≈ 15.3 µM) | 29 | 8 | 61 | – | – | –
CC(=O)CC1c2cc(Cl)ccc2N=C(n2cncn2)N1c1ccccc1 (configuration not stated) | 8 | > 50 | – | – | – | – | – | –
CC(=O)CC1c2ccccc2N=C(n2cncn2)N1c1ccc(F)cc1 (configuration not stated) | 14 | > 50 | – | – | – | – | – | –
CC(C)(C)C(=O)CC1c2ccccc2N=C(n2cncn2)N1c1ccccc1 (configuration not stated) | 35 | 90 (≈ 241 µM) | 8 | 0 | 15 | – | – | –
CC(=O)CC1c2cc(Cl)ccc2N=C(n2ccnc2)N1C(C)C (configuration not stated) | 30 | 128 (≈ 387 µM) | 8 | 0 | 12 | – | – | –
CC(=O)CC1c2ccccc2N=C(n2ccnc2)N1c1ccc(Cl)cc1 (configuration not stated) | 100 | 10.4 (≈ 28.5 µM) | 14 | 0 | 35 | 100 | 28.5 | 2.91
CC(C)(C)C(=O)C(Oc1ccc(Cl)cc1)n1cncn1 (configuration not stated) [TRIADIMEFON] | 100 | – | 27 | 0 | 60 | 100 | – | –
Cc1cccc(N2C(n3cncn3)=Nc3ccccc3C2CC(=O)C(C)(C)C)c1 (configuration not stated) | 40 | 67.1 (≈ 173 µM) | 8 | 0 | 22 | – | – | –
